“Also recorded” adds a separate entry of the source. Where no end group is shown, it is not given here.
How the values were obtained:
RSPO2–BMPR1A interaction = assay: Cell surface–binding assay, RSPO2-AP on BMPR1A-transfected HEK293T cells; type: cell-based, human; conditions: for RSPO2 binding to BMPR1A transfected cells / RSPO2–BMPR1A binding after long-term dendrimer treatment: 20 μM dendrimer; for RSPO2 binding to BMPR1A transfected cells: n = 3; for RSPO2–BMPR1A binding after long-term dendrimer treatment: 16 h
Method in brief: (§1)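 HEK293T cells were transfected with BMPR1A-HA or LGR4. They were incubated with RSPO2-AP or RSPO3-AP conditioned medium from transiently transfected HEK293T cells, plus 20 μM dendrimer or 50 μM monomeric peptide, for 3 h or 16 h. Surface-bound AP was developed with BM-Purple chromogenic substrate, then imaged and quantified.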

[1] = tested on: pSmad1 in THP-1 AML cells; assay: Western blot of pSmad1 in THP-1 cells; type: cell-based, human; conditions: 3 days
Method in brief: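 THP-1 cells were exposed for 3 days to 0.5 μM unmodified or N-PEG dendrimer, or 2.0 μM C-PEG dendrimer. Lysis was in Triton or RIPA buffer with protease inhibitors, followed by boiling in Laemmli/β-mercaptoethanol at 95 °C for 5 min. SDS-PAGE immunoblots were probed for phospho-Smad1 against total Smad1 and developed by ECL.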

[2] = target: RSPO2^TSP1–BMPR1A^ECD interaction (Homo sapiens, UniProt P36894); assay: In vitro competitive binding assay; conditions: for reduction of RSPO2^TSP1–BMPR1A^ECD interaction: 100 μM monomeric peptide, 3 h, AP activity, n = 2 to 3 experimental replicates
Sequence of RSPO2^TSP1–BMPR1A^ECD interaction (P36894 24-152 limits assumed): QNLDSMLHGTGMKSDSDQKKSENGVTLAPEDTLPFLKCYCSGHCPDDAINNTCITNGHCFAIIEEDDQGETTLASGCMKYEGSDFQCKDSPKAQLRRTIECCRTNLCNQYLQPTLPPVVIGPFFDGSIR
Method in brief: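 Plates were coated overnight at 4 °C with 1 to 2 μg anti-HA and blocked 1 h in 5% BSA/TBST. HA-RSPO2 TSP1 conditioned medium was captured overnight. AP-BMPR1A ECD was then added for 3 h with 100 μM monomeric peptide (Cys→Ser; in DPBS pH 7.4) or a peptide concentration series. After TBST washes, bound AP was read with chemiluminescent substrate, and IC50 was fitted.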

[3] = tested on: Xenopus tropicalis embryos; assay: Xenopus embryo blastocoel microinjection, phenotype; type: in vivo; conditions: 20 nl of 50 μM dendrimer into blastocoel at stage 9
Method in brief: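 X. tropicalis embryos from in vitro fertilization received 20 nl of 50 μM dendrimer in PBS into the blastocoel at stage 9, with bmp4 mRNA at the 4-cell stage as comparator. Embryos were cultured to tailbud stage 28 and scored blind for head size and ventral structures across two independent experiments.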

[4] = tested on: BMPR1A-HA membrane staining in H1581 cells; assay: Immunofluorescence of BMPR1A-HA membrane localization in H1581 cells; type: cell-based, human; conditions: H1581 transfected with BMPR1A-HA, 0.5 μM dendrimer, 3 days
LGR4 = assay: Cell surface–binding assay, RSPO2-AP on LGR4-transfected HEK293T cells; type: cell-based, human; conditions: 20 μM dendrimer, 3 h
Method in brief: as §1

[5] = tested on: BMP4 signaling (pSmad1) in HEPG2 cells; assay: Western blot of pSmad1 in HEPG2 cells; type: cell-based, human
[6] = tested on: P38 MAPK and P44/42 MAPK phosphorylation in HEPG2 cells; assay: Western blot of pP38 and pP44/42 MAP kinases in HEPG2 cells; type: cell-based, human; conditions: HEPG2, BMP4 + RSPO2, 0.5 μM dendrimer, 1 h, starved overnight
[7] = tested on: WNT-mediated activation of β-catenin in H1581 cells; assay: Western blot of activated β-catenin in H1581 cells treated with WNT3A; type: cell-based, human; conditions: 0.5 μM dendrimer
THP-1 cells = assay: Flow cytometry of CD11B^+ THP-1 cells; type: cell-based, human; conditions: THP-1, 3 days, 0.5/1.0/1.5 μM nonmodified, 2.0/3.0 μM N-PEG, 3.0/4.0 μM C-PEG dendrimer
[8] = tested on: BMP target gene expression (sizzled); assay: Whole-mount in situ hybridization of sizzled in Xenopus gastrulae; type: in vivo, Xenopus tropicalis; conditions: 20 nl of 50 μM dendrimer at stage 9, gastrulae stage 11
Method in brief: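 X. tropicalis embryos were injected at stage 9 into the blastocoel with 20 nl of 50 μM dendrimer in PBS; bmp4 mRNA injected radially at the 4-cell stage served as control. Embryos were fixed at gastrula stage 11 and processed by whole-mount in situ hybridization with a digoxigenin-labeled antisense sizzled probe. The sizzled-expressing area was quantified, pooled from two independent experiments.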

RSPO3 binding to BMPR1A = assay: Cell surface–binding assay, RSPO3-AP on BMPR1A-transfected HEK293T cells; type: cell-based, human; conditions: 20 μM non-PEGylated dendrimer, 3 h; n = 3
Method in brief: as §1

[9] = tested on: BMP signaling (Vent2 reporter); assay: BMP-responsive Vent2 reporter assay in Xenopus embryos; type: in vivo, Xenopus tropicalis; conditions: 20 nl of 50 μM dendrimer at stage 9, firefly normalized to Renilla
Method in brief: (§2)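 X. tropicalis embryos were co-injected at the 2-cell stage with 200 pg Vent-Luc (BMP) or Topflash (WNT) plus 100 pg Renilla-TK plasmid. At stage 9, 20 nl of 50 μM dendrimer in PBS went into the blastocoel; controls were bmp4 mRNA or lrp6 morpholino. Three pools of four embryos each were lysed at stage 14 to 15 for dual luciferase, firefly normalized to Renilla. Unpaired t test or one-way ANOVA.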

[10] = tested on: WNT signaling (TopFlash reporter); assay: WNT-responsive TopFlash reporter assay in Xenopus embryos; type: in vivo, Xenopus tropicalis; conditions: 20 nl of 50 μM dendrimer at stage 9, firefly normalized to Renilla
Method in brief: as §2

pSmad1 in H1581 cells = assay: Western blot of pSmad1 in H1581 cells; type: cell-based, human; conditions: H1581 (elevated RSPO2), 0.5 μM dendrimer, 3 days
[11] = 0.5 μM nonmodified or N-PEG dendrimer

## (PEG-KMTMR)8-Lys4-Lys2-Lys-β-Ala [N-PEG KR^d]
RSPO2–BMPR1A interaction; 3 h
  RSPO2 binding to BMPR1A transfected cells: no effect

## (PEG-RNNRTSGFKW)8-Lys4-Lys2-Lys-β-Ala [N-PEG RW^d]
RSPO2–BMPR1A interaction; 3 h
  RSPO2 binding to BMPR1A transfected cells: abolished RSPO2 binding
RSPO2–BMPR1A interaction
  RSPO2–BMPR1A binding after long-term dendrimer treatment: completely disrupt RSPO2–BMPR1A binding

## (RNNRTSGFKW-PEG)8-Lys4-Lys2-Lys-β-Ala [C-PEG RW^d]
[1]; 2.0 μM C-PEG dendrimer
  pSmad1 induction in THP-1 cells: Elevated pSmad1 levels

## DTILSPTIAE [DE]
[2]
  reduction of RSPO2^TSP1–BMPR1A^ECD interaction: greater than 50%

## KMTMR [KR]
[2]; peptide treatment, concentration not given
  effect on RSPO2–BMPR1A interaction in vitro (Fig. S2A): did not affect RSPO2–BMPR1A interaction
[3]
  embryotoxicity: no embryotoxicity
[1]; [11]
  pSmad1 induction in THP-1 cells: but not KR^d treatment
RSPO2–BMPR1A interaction; 3 h
  RSPO2 binding to BMPR1A transfected cells: no effect
[4]
  increase in the number of cells showing BMPR1A-HA membrane staining: but not KR^d treatment

## PEG-RW: RW peptide mini-PEGylated at both N and C termini ({mini‑PEG}-RNNRTSGFKW-{mini‑PEG})
RSPO2–BMPR1A interaction; 50 μM PEGylated monomeric peptide, 3 h
  inhibition of RSPO2-AP binding to BMPR1A-transfected cells, short-term: inhibited RSPO2–BMPR1A interaction

## RNNRTSGFKW [RW]
LGR4
  RSPO2 binding to LGR4 transfected cells: without affecting LGR4 binding
[5]; HEPG2, 0.5 μM dendrimer, 3 days
  pSmad1 level without simultaneous treatment of RSPO2: no effect on pSmad1 level
[5]; HEPG2, BMP4 + RSPO2, 0.5 μM dendrimer, 1 h, starved 3 h
  rescue of RSPO2-mediated decrease of pSmad1 levels: rescued the RSPO2-mediated
[5]; HEPG2, BMP4 + RSPO3, 0.5 μM dendrimer, 1 h, starved 3 h
  rescue of RSPO3-mediated decrease of pSmad1 levels: not the RSPO3-mediated decrease of pSmad1 levels
[6]
  rescue of RSPO2-mediated decrease of pP38 and pP44/42 levels: rescued the RSPO2-mediated decrease of pP38 and pP44/42 levels
[7]
  WNT-mediated activation of β-catenin: no effect
[2]
  reduction of RSPO2^TSP1–BMPR1A^ECD interaction: strongest inhibition; also recorded: greater than 50%
THP-1 cells
  induction of the number of CD11B^+ cells: ~10 fold
[3]; listed as RW^d
  embryotoxicity: no Xenopus embryotoxicity
[1]; [11]
  pSmad1 induction in THP-1 cells: induced pSmad1
RSPO2–BMPR1A interaction; 3 h
  RSPO2 binding to BMPR1A transfected cells: abolished RSPO2 binding
RSPO2–BMPR1A interaction
  RSPO2–BMPR1A binding after long-term dendrimer treatment: completely disrupt RSPO2–BMPR1A binding
[8]
  sizzled expression: expanded BMP target gene expression (sizzled) toward the dorsal side
RSPO3 binding to BMPR1A
  RSPO3 binding to BMPR1A transfected cells: unable to abolish RSPO3 binding
[9]
  endogenous BMP signaling (Vent2 reporter): enhanced endogenous BMP signaling
[10]
  WNT signaling (TopFlash reporter): no effect on WNT signaling
pSmad1 in H1581 cells
  phosphorylation of Smad1: increased phosphorylation of Smad1
[4]
  increase in the number of cells showing BMPR1A-HA membrane staining: approximately threefold

## SRRSKMTMRHSPG [SG]
[2]
  reduction of RSPO2^TSP1–BMPR1A^ECD interaction: greater than 50%
